Here are results for one compound from publication PMC3923119 (Osteoporosis International, 2013).

In series [1] the test system is postmenopausal women with osteoporosis. Kind of series: Adverse events. In kind it is in vivo, human. The conditions noted are these: 56.5 μg once weekly for 24 weeks. Put shortly: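 Japanese postmenopausal women with osteoporosis, aged 60–79, at four centres. Test compound (PTH peptide) 56.5 μg given s.c. weekly for 24 weeks, with daily calcium 610 mg, vitamin D 400 IU and magnesium 30 mg. Physicians recorded adverse events and classified them by MedDRA 12.0 system organ class.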

In series [2] the test system is healthy postmenopausal women. The settings on record: day 7 after single injection of 56.5 μg; cited from earlier work.
The conditions of series [3]: cited from earlier work.
The conditions of series [4]: daily teriparatide, cited from earlier work.
Series [5] deals with postmenopausal women with osteoporosis. Kind of series: Changes in calcium metabolism. The format is in vivo, human. Put shortly:
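Weekly s.c. 56.5 μg test compound for 24 weeks, in osteoporotic women aged 60–79 on calcium/vitamin D/magnesium supplements. Blood was drawn in weeks 0, 4, 12 and 24, with 0 h sampling at 0800 before dosing and further samples over 24 h. Corrected serum Ca and intact PTH (electrochemiluminescence immunoassay) are given as means±SE versus 0 h or week 0, paired t test.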

The test system is the same in series [6]. Put plainly: Changes in bone turnover markers. The format is in vivo, human. Put shortly:
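Women aged 60–79 received 56.5 μg test compound s.c. weekly for 24 weeks. In weeks 0, 4, 12 and 24, dosing followed 0 h sampling at 0800, with serum/urine taken at 0, 2, 4, 6, 8, 12 and 24 h. Osteocalcin was measured by IRMA, P1NP by RIA, urinary NTX by ELISA, plus urinary DPD. Read-outs were mean (±SE) percent change from 0 h or week 0, paired t test.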

Where [7] appears, read: after 24 weeks, 56.5 μg once weekly.
Setting [8] is: at 4 weeks, 56.5 μg once weekly, mean percent change, significant.

Read-outs that look alike come from different tables or passages of the source.

Consider `CC[C@H](C)[C@H](NC(=O)[C@H](CCC(=O)O)NC(=O)[C@H](CO)NC(=O)[C@@H](NC(=O)[C@@H](N)CO)C(C)C)C(=O)N[C@@H](CCC(N)=O)C(=O)N[C@@H](CC(C)C)C(=O)N[C@@H](CCSC)C(=O)N[C@@H](Cc1cnc[nH]1)C(=O)N[C@@H](CC(N)=O)C(=O)N[C@@H](CC(C)C)C(=O)NCC(=O)N[C@@H](CCCCN)C(=O)N[C@@H](Cc1cnc[nH]1)C(=O)N[C@@H](CC(C)C)C(=O)N[C@@H](CC(N)=O)C(=O)N[C@@H](CO)C(=O)N[C@@H](CCSC)C(=O)N[C@@H](CCC(=O)O)C(=O)N[C@@H](CCCN=C(N)N)C(=O)N[C@H](C(=O)N[C@@H](CCC(=O)O)C(=O)N[C@@H](Cc1c[nH]c2ccccc12)C(=O)N[C@@H](CC(C)C)C(=O)N[C@@H](CCCN=C(N)N)C(=O)N[C@@H](CCCCN)C(=O)N[C@@H](CCCCN)C(=O)N[C@@H](CC(C)C)C(=O)N[C@@H](CCC(N)=O)C(=O)N[C@@H](CC(=O)O)C(=O)N[C@H](C(=O)N[C@@H](Cc1cnc[nH]1)C(=O)N[C@@H](CC(N)=O)C(=O)N[C@@H](Cc1ccccc1)C(=O)O)C(C)C)C(C)C` [teriparatide, Human parathyroid hormone (PTH) 1–34], for which the Hypercalcemia result in series [1] was “not observed”. In addition, the “serious AEs” value in series [1] (28 subjects) was “No serious AEs were observed”. In series [2], the NTX decrease is listed as 10%, the P1NP increase is listed as 10% and the osteocalcin increase was 5%. The “relative risk reduction in vertebral fractures” value in series [3] (daily teriparatide) is 65%. Also, in series [3] (once-weekly teriparatide injection, 95 % CI, 0.24–1.84, p = 0.43), the “relative risk of non-vertebral fragility fracture” value is 0.67. In addition, in series [3] (once-weekly teriparatide), the “relative risk reduction in vertebral fractures” value is given as 80%. Also, the “bone formation marker increase” value in series [4] (after 1 month) is given as 105%. Further, in series [4] (after 6 months), the “bone formation marker (serum PINP) increase” value was 218% and the “bone resorption marker (urinary NTX) increase” value is listed as 58%. In addition, the “serum corrected Ca level during the 24 week dosage period” value in series [5] (0 h values at 4 and 24 weeks versus 0 weeks, 56.5 μg once weekly, paired t test) is on record as “decreased significantly”. Further, the “intact PTH level during the dosage period of 24 weeks” value in series [5] (0 h values at 12 and 24 weeks versus 0 weeks, 56.5 μg once weekly, paired t test) is on record as “decreased significantly”. The “serum intact PTH minimum concentration” value in series [5] (at 2 or 6 h after 56.5 μg injection, range of means over data collection weeks) lay within 25.6 to 28.3 pg/mL. In series [6] (setting [7]), the “serum P1NP change after 24 weeks” value is “did not increase significantly” and the “serum osteocalcin change after 24 weeks” value is on record as “increased significantly”. For the same compound, in series [6] (at 2 or 4 h after 56.5 μg injection, range of means over data collection weeks), the “urinary DPD maximum value, 24 h percent change from 0 h” value is reported as 29.5 to 31.6%. The “urinary NTX maximum value, 24 h percent change from 0 h” value in series [6] (at 4 or 6 h after 56.5 μg injection, range of means over data collection weeks) is recorded as 41.2 to 67.4%. Further, in series [6] (at 4 weeks, 56.5 μg once weekly, mean percent change), the “urinary DPD decrease from baseline (0 h values)” value is given as 17.8%. In series [6] (setting [8]), the “serum P1NP increase from baseline (0 h values)” value was found to be 19.9%, the “serum osteocalcin increase from baseline (0 h values)” value stood at 26.8% and the “urinary NTX decrease from baseline (0 h values)” value is reported as 14.8%. Besides, in series [6] (at 6 h after 56.5 μg injection, range of means over data collection weeks), the “serum P1NP minimum value, 24 h percent change from 0 h” value was −15.1 to −22.3%.
